Measured values taken from ChEMBL document CHEMBL3797200, “Mohangic Acids A-E, p-Aminoacetophenonic Acids from a Marine-Mudflat-Derived Streptomyces sp” (J Nat Prod, 2016).
The source made the active and inactive calls. The calls are words filed in the database; no cut-off is given here.

Columns and labels:
Escherichia coli = assay: Antibacterial activity against Escherichia coli; assay type: functional
Candida albicans = assay: Antifungal activity against Candida albicans; assay type: functional
A549 = assay: Cytotoxicity against human A549 cells after 72 hrs by SRB assay; assay type: functional, cell-based; settings: A549, 72 h
[1] = Cytotoxicity against human SNU638 cells after 72 hrs by SRB assay; assay type: functional, cell-based; settings: SNU-638, 72 h
Proteus hauseri = assay: Antibacterial activity against Proteus hauseri; assay type: functional
[2] = Cytotoxicity against human HCT116 cells after 72 hrs by SRB assay; assay type: functional, cell-based; settings: HCT-116, 72 h
Bacillus subtilis = assay: Antibacterial activity against Bacillus subtilis; assay type: functional
[3] = Cytotoxicity against human SKHEP1 cells after 72 hrs by SRB assay; assay type: functional, cell-based; settings: SK-HEP1, 72 h
Kocuria rhizophila = assay: Antibacterial activity against Kocuria rhizophila; assay type: functional
Salmonella enterica = assay: Antibacterial activity against Salmonella enterica; assay type: functional
Mus musculus [4] = species on record: Mus musculus; assay: Induction of Quinone reductase activity in mouse Hepa1c1c7 cells at 20 uM after 24 hrs by MTT assay relative to control; assay type: cell-based
Procedure, shortened: (§1)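 Hepa-1c1c7 murine hepatoma cells plated at 20 000 cells/mL, grown 24 h (37 °C, 5% CO2), then compound-treated 24 h; vehicle 0.1% DMSO, β-naphthoflavone 2 μM positive control. Lysis in Tris/NaCl/MgCl2/0.5% NP-40, then FAD, G6P/G6PDH, NADP, MTT, menadione mix, 10 min; MTT reduction at 610 nm, crystal violet protein on parallel plates; SA = (MTTabs/CVabs)×3345, nmol/min/mg; mean ± SD of four determinations.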

Staphylococcus aureus = assay: Antibacterial activity against Staphylococcus aureus; assay type: functional
MDA-MB-231 = assay: Cytotoxicity against human MDA-MB-231 cells after 72 hrs by SRB assay; assay type: functional, cell-based; settings: MDA-MB-231, 72 h
K562 = assay: Cytotoxicity against human K562 cells after 72 hrs by SRB assay; assay type: functional, cell-based; settings: K562, 72 h
Aspergillus fumigatus = assay: Antifungal activity against Aspergillus fumigatus; assay type: functional
Mus musculus [5] = species on record: Mus musculus; assay: Induction of Quinone reductase activity in mouse Hepa1c1c7 cells at 5 uM after 24 hrs by MTT assay relative to control; assay type: cell-based; procedure, shortened: as §1
Mus musculus [6] = species on record: Mus musculus; assay: Induction of Quinone reductase activity in mouse Hepa1c1c7 cells after 24 hrs by MTT assay; assay type: cell-based; procedure, shortened: as §1
Mus musculus [7] = species on record: Mus musculus; assay: Induction of Quinone reductase activity in mouse Hepa1c1c7 cells at 10 uM after 24 hrs by MTT assay relative to control; assay type: cell-based; procedure, shortened: as §1
[8] = Cytotoxicity against mouse Hepa1c1c7 cells; assay type: cell-based
Mus musculus [9] = species on record: Mus musculus; assay: Induction of Quinone reductase activity in mouse Hepa1c1c7 cells at 2 uM after 24 hrs by MTT assay relative to control; assay type: cell-based; procedure, shortened: as §1
Mus musculus [10] = species on record: Mus musculus; assay: Induction of Quinone reductase activity in mouse Hepa1c1c7 cells at 30 uM after 24 hrs by MTT assay relative to control; assay type: cell-based; procedure, shortened: as §1

Structure (SMILES)	MIC (Escherichia coli) [µM]	MIC (Candida albicans) [µM]	IC50 (A549) [µM]	IC50 [1] [µM]	MIC (Proteus hauseri) [µM]	IC50 [2] [µM]	MIC (Bacillus subtilis) [µM]	IC50 [3] [µM]	MIC (Kocuria rhizophila) [µM]	MIC (Salmonella enterica) [µM]	Activity (Mus musculus [4])	MIC (Staphylococcus aureus) [µM]	IC50 (MDA-MB-231) [µM]	IC50 (K562) [µM]	MIC (Aspergillus fumigatus) [µM]	other results
CC(=O)Nc1ccc([C@H](O)C[C@@H](O)[C@H](C)C[C@@H](C)[C@H](O)[C@H](C)/C=C/C=C/C=C/[C@H](O)CC(=O)O)cc1	> 128	> 128	> 10	> 10	> 128	> 10	> 128	> 10	> 128	> 128	inactive	> 128	> 10	> 10	> 128	–
C[C@H](/C=C/C=C/C=C/[C@H](O)CC(=O)O)[C@@H](O)[C@H](C)C[C@@H](C)[C@H](O)CC(=O)c1ccc(N)cc1	> 128	> 128	> 10	> 10	> 128	> 10	> 128	> 10	> 128	> 128	inactive	> 128	> 10	> 10	> 128	–
CNc1ccc(C(=O)C[C@@H](O)[C@H](C)C[C@@H](C)[C@H](O)[C@H](C)/C=C/C=C/C=C/[C@H](O)CC(=O)O)cc1	> 128	> 128	> 10	> 10	> 128	> 10	> 128	> 10	> 128	> 128	inactive	> 128	> 10	> 10	> 128	–
C[C@H](/C=C/C=C/C=C/[C@H](O)CC(=O)O)[C@@H](O)[C@H](C)C[C@@H](C)[C@H](O)CC(=O)c1ccc(N[C@@H]2O[C@H](CO)[C@@H](O)[C@H](O)[C@H]2O)cc1	> 128	> 128	> 10	> 10	> 128	> 10	> 128	> 10	> 128	> 128	–	> 128	> 10	> 10	> 128	fold change (FC) (Mus musculus [5]): 1.5; Activity (Mus musculus [6]): Dose-dependent effect; fold change (FC) (Mus musculus [7]): 1.8; fold change (FC) (Mus musculus [4]): 2.1; Activity [8]: Non-toxic; fold change (FC) (Mus musculus [9]): 1.3; fold change (FC) (Mus musculus [10]): 2.2
CC(=O)Nc1ccc(C(=O)C[C@@H](O)[C@H](C)C[C@@H](C)[C@H](O)[C@H](C)/C=C/C=C/C=C/[C@H](O)CC(=O)O)cc1	> 128	> 128	> 10	> 10	> 128	> 10	> 128	> 10	> 128	> 128	inactive	> 128	> 10	> 10	> 128	–
